How the values were obtained:
[1] = organism: Oryctolagus cuniculus; assay: In vitro antagonistic activity against angiotensin II was determined to produce 25% maximal response in rabbit aorta at a dose of 10 ng/mL
[2] = organism: Rattus norvegicus; assay: In vitro agonistic activity against angiotensin II was determined to produce 25% maximal response in rat stomach at a dose of 50 ng/mL; type: functional
[3] = organism: Oryctolagus cuniculus; assay: Dose required to produce(to produce 25% maximal response) In vitro agonistic activity against angiotensin II in rabbit aorta; type: functional
Outline: (§1)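 Isolated rabbit aorta or rat stomach strips were used. Agonist activity (%) is the AII dose producing 25% of maximal response divided by the analogue dose producing the same response. Each value comes from 3 experiments.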

[4] = organism: Oryctolagus cuniculus; assay: In vitro antagonistic activity against angiotensin II was determined to produce 25% maximal response in rabbit aorta at a dose of 50 ng/mL
[5] = organism: Rattus norvegicus; assay: Dose required to produce(to produce 25% maximal response) In vitro agonistic activity against angiotensin II in rat stomach; type: functional
Outline: as §1

[6] = organism: Rattus norvegicus; assay: In vitro agonistic activity against angiotensin II was determined to produce 25% maximal response in rat stomach at a dose of 10 ng/mL; type: functional
[7] = organism: Rattus norvegicus; assay: Time course for AII (6 ng) induced pressor response in rats to return to 50% of pretreatment level after a bolus injection of 10 microg; type: functional, organism-based
Outline: (§2)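 Female Wistar rats were anesthetized with pentobarbital sodium (30 mg/kg), vagotomized, cannulated in the carotid artery and femoral vein, and given pentolinium tartrate (5 mg/200 g). After a bolus injection of inhibitor, 6 ng AII was injected at 15-min intervals while blood pressure was recorded by transducer. The read-out is the time for the pressor response to recover to 50% of pretreatment.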

[8] = organism: Rattus norvegicus; assay: Time course for AII (6 ng) induced pressor response in rats to return to 50% of pretreatment level after a bolus injection of 30 microg; type: functional, organism-based
Outline: as §2

[9] = organism: Rattus norvegicus; assay: Time course for AII (6 ng) induced pressor response in rats to return to 50% of pretreatment level after a bolus injection of 100 microg; type: functional, organism-based
Outline: as §2

[10] = organism: Rattus norvegicus; assay: Antagonism determined in rat stomach against AII; type: functional; conditions: read-out: pA2 (converted)
[11] = organism: Oryctolagus cuniculus; assay: Antagonism determined in rabbit aorta against AII; type: functional; conditions: read-out: pA2 (converted)
[12] = organism: Rattus norvegicus; assay: Time course for AII (6 ng) induced pressor response in rats to return to 50% of pretreatment level after a bolus injection of 5 microg; type: functional, organism-based
Outline: as §2

[13] = organism: Rattus norvegicus; assay: Time course for AII (6 ng) induced pressor response in rats to return to 50% of pretreatment level after a bolus injection of 3 microg; type: functional, organism-based
Outline: as §2

[14] = organism: Rattus norvegicus; assay: Time course for AII (6 ng) induced pressor response in rats to return to 50% of pretreatment level after a bolus injection of 1 microg; type: functional, organism-based
Outline: as §2

[15] = organism: Rattus norvegicus; assay: Antagonistic potency determined in rat stomach at 1 ng/mL expressed as dose ratio of AII to produce 25% of control maximal response; type: functional
[16] = organism: Oryctolagus cuniculus; assay: Antagonistic potency determined in rabbit aorta at 1 ng/mL expressed as dose ratio of AII to produce 25% of control maximal response; type: functional
[17] = organism: Oryctolagus cuniculus; assay: Dose required to produce(25% maximal response) In vitro agonistic activity against angiotensin II in rabbit aorta; type: functional
Outline: as §1

[18] = organism: Rattus norvegicus; assay: Antagonistic potency determined in rat stomach at 10 ng/mL expressed as dose ratio of AII to produce 25% of control maximal response; type: functional
[19] = organism: Oryctolagus cuniculus; assay: Antagonistic potency determined in rabbit aorta at 10 ng/mL expressed as dose ratio of AII to produce 25% of control maximal response; type: functional
[20] = organism: Rattus norvegicus; assay: Dose required to produce( 25% maximal response) In vitro agonistic activity against angiotensin II in rat stomach; type: functional
Outline: as §1

[21] = organism: Rattus norvegicus; assay: Time course for AII (6 ng) induced pressor response in rats to return to 50% of pretreatment level after a bolus injection of 50 microg; type: functional, organism-based
Outline: as §2

## CNCC(=O)N[C@@H](CCCN=C(N)N)C(=O)N[C@H](C(=O)N[C@@H](Cc1ccc(O)cc1)C(=O)N[C@H](C(=O)N[C@@H](Cc1c[nH]cn1)C(=O)N1CCC[C@H]1C(=O)N[C@@H](C(=O)O)C(C(F)(F)F)C(F)(F)F)C(C)C)C(C)C [listing 1 of 3 here]
[1]
  Dose ratio: 2.1
[2]
  Potency: 4.1
[3]
  Activity: 0%
[4]
  Dose ratio: 42
[5]
  Activity: 0.03%
[6]
  Potency: 2

## H-DRVYVHPF-OH [[Val5] - ANGIOTENSIN II]
[3]
  Activity: 100%
[5]
  Activity: 100%

## CNCC(=O)N[C@@H](CCCNC(=N)N)C(=O)N[C@H](C(=O)N[C@@H](Cc1ccc(O)cc1)C(=O)N[C@H](C(=O)N[C@@H](Cc1cnc[nH]1)C(=O)N1CCC[C@H]1C(=O)N[C@@H](C)C(=O)O)C(C)C)C(C)C
[7]
  Recovery time: 11 min
[8]
  Recovery time: 13.7 min
[9]
  Recovery time: 18 min

## CNCC(=O)N[C@@H](CCCN=C(N)N)C(=O)N[C@H](C(=O)N[C@@H](Cc1ccc(O)cc1)C(=O)N[C@H](C(=O)N[C@@H](Cc1c[nH]cn1)C(=O)N1CCC[C@H]1C(=O)N[C@@H](C(=O)O)C(C(F)(F)F)C(F)(F)F)C(C)C)C(C)C [listing 2 of 3 here]
[10]
  Kb: 7.94 nM
[11]
  Kb: 7.94 nM

## CNCC(=O)N[C@@H](CCCN=C(N)N)C(=O)N[C@H](C(=O)N[C@@H](Cc1ccc(O)cc1)C(=O)N[C@H](C(=O)N[C@@H](Cc1c[nH]cn1)C(=O)N1CCC[C@H]1C(=O)N[C@H](C(=O)O)C(C(F)(F)F)C(F)(F)F)C(C)C)C(C)C [listing 1 of 3 here]
[7]
  Recovery time: 73.6 min
[12]
  Recovery time: 40.6 min
[13]
  Recovery time: 19 min
[14]
  Recovery time: 5.8 min

## CNCC(=O)N[C@@H](CCCN=C(N)N)C(=O)N[C@H](C(=O)N[C@@H](Cc1ccc(O)cc1)C(=O)N[C@H](C(=O)N[C@@H](Cc1c[nH]cn1)C(=O)N1CCC[C@H]1C(=O)N[C@H](C(=O)O)C(C(F)(F)F)C(F)(F)F)C(C)C)C(C)C [listing 2 of 3 here]
[10]
  Kb: 0.851 nM
[11]
  Kb: 0.832 nM

## CNCC(=O)N[C@@H](CCCN=C(N)N)C(=O)N[C@H](C(=O)N[C@@H](Cc1ccc(O)cc1)C(=O)N[C@H](C(=O)N[C@@H](Cc1c[nH]cn1)C(=O)N1CCC[C@H]1C(=O)N[C@H](C(=O)O)C(C(F)(F)F)C(F)(F)F)C(C)C)C(C)C [listing 3 of 3 here]
[15]
  Potency: 2.2
[16]
  Potency: 6.1
[17]
  Activity: 1.1%
[18]
  Potency: 51.7
[19]
  Potency: 294
[20]
  Activity: 0.8%

## CNCC(=O)N[C@@H](CCCN=C(N)N)C(=O)N[C@H](C(=O)N[C@@H](Cc1ccc(O)cc1)C(=O)N[C@H](C(=O)N[C@@H](Cc1c[nH]cn1)C(=O)N1CCC[C@H]1C(=O)N[C@@H](CC(C)C)C(=O)O)C(C)C)C(C)C
[10]
  Kb: 2.51 nM
[11]
  Kb: 1.95 nM

## CNCC(=O)N[C@@H](CCCN=C(N)N)C(=O)N[C@H](C(=O)N[C@@H](Cc1ccc(O)cc1)C(=O)N[C@H](C(=O)N[C@@H](Cc1c[nH]cn1)C(=O)N1CCC[C@H]1C(=O)N[C@H](CC(C)C)C(=O)O)C(C)C)C(C)C
[21]
  Recovery time: 37.6 min
[7]
  Recovery time: 23.6 min
[13]
  Recovery time: 13.5 min
[8]
  Recovery time: 34.5 min

## CNCC(=O)N[C@@H](CCCN=C(N)N)C(=O)N[C@H](C(=O)N[C@@H](Cc1ccc(O)cc1)C(=O)N[C@H](C(=O)N[C@@H](Cc1c[nH]cn1)C(=O)N1CCC[C@H]1C(=O)N[C@@H](C(=O)O)C(C(F)(F)F)C(F)(F)F)C(C)C)C(C)C [listing 3 of 3 here]
[7]
  Recovery time: 60.1 min
[13]
  Recovery time: 32.3 min
[14]
  Recovery time: 12.5 min

— ChEMBL document CHEMBL1123764, “Long-acting angiotensin II inhibitors containing hexafluorovaline in position 8” (J Med Chem, 1987)
